One assay deals with A549. Briefly: Antiproliferative activity against human A549 cells after 48 hrs by MTT assay. To be noted: A549, 48 h. The class given is functional, cell-based. The procedure, abridged: (§1)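 Cells diluted to 2 × 10⁴ cells/mL in complete medium, seeded in 96-well plates and incubated 24 h at 37 °C, 5% CO₂ before compound addition at preset concentrations; colchicine and CA-4 as positive references. After 48 h exposure, MTT added; 4 h later 10% SDS-5% isobutyl alcohol-0.01 M HCl extraction solution added, overnight at 37 °C, absorbance read at 570 nm.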

The nature of assay [1]: Antiproliferative activity against mouse B16F10 cells after 48 hrs by MTT assay. It counts as functional, cell-based. Particulars: B16-F10, 48 h. The procedure, abridged: as §1
The next assay has as its target Tubulin (Bos taurus, UniProt Q6B856+Q862L2+Q862F3). The assay is described as follows: Inhibition of bovine brain tubulin polymerization after 20 mins by turbidimetric method.
The subject of assay [2] is MCF7. The assay is described as follows: Antiproliferative activity against human MCF7 cells after 48 hrs by MTT assay. The class given is functional, cell-based. Particulars: MCF7, 48 h. In a few lines: as §1
In assay [3] the test system is MCF7. The assay is described as follows: Cell cycle arrest in human MCF7 cells assessed as accumulation at S phase at 1 ug/ml after 24 hrs by flow cytometry (reference value: 13.05 %). It counts as functional.
For assay [4], the system named is MCF7. Briefly: Cell cycle arrest in human MCF7 cells assessed as accumulation at G0/G1 phase at 1 ug/ml after 24 hrs by flow cytometry (reference value: 62.34 %). The class given is functional.
For assay [5], the system named is MCF7. The assay is described as follows: Cell cycle arrest in human MCF7 cells assessed as accumulation at G2/M phase at 1 ug/ml after 24 hrs by flow cytometry (reference value: 24.61 %). It counts as functional.
Assay [6] has as its system MCF7. The assay is described as follows: Cell cycle arrest in human MCF7 cells assessed as accumulation at G0/G1 phase at 2 ug/ml after 24 hrs by flow cytometry (reference value: 62.34 %). The class given is functional.
The test system of assay [7] is MCF7. The assay is described as follows: Cell cycle arrest in human MCF7 cells assessed as accumulation at S phase at 2 ug/ml after 24 hrs by flow cytometry (reference value: 13.05 %). The class given is functional.
Assay [8] concerns MCF7. The assay is described as follows: Cell cycle arrest in human MCF7 cells after 24 hrs by flow cytometry. It counts as functional, cell-based.
For assay [9], the system named is MCF7. The assay is described as follows: Cell cycle arrest in human MCF7 cells assessed as accumulation at G2/M phase at 2 ug/ml after 24 hrs by flow cytometry (reference value: 24.61 %). It counts as functional.

Converted amounts (≈) assume the structure as drawn.

On to `O=C(/C=C/c1ccc(O)c(O)c1)N1CCN(c2ccc(F)cc2)CC1`, for which the IC50 in the assay on A549 was determined as 1.25 µg/mL (≈ 3.65 µM); in assay [1], 1.68 µg/mL (≈ 4.91 µM); against Tubulin it was 7.39 µM; with MCF7 [2], 1.44 µg/mL (≈ 4.21 µM).

In the case of `O=C(/C=C/c1ccc(O)c(O)c1)N1CCN(c2cccc(Cl)c2)CC1`, the IC50 in the assay with A549 worked out at 1.29 µg/mL (≈ 3.6 µM); in [1], 1.71 µg/mL (≈ 4.77 µM); at Tubulin it was 5.28 µM; with MCF7 [2], 1.34 µg/mL (≈ 3.73 µM).

`O=C(/C=C/c1ccc(O)c(O)c1)N1CCN(c2ccc([N+](=O)[O-])cc2)CC1`: the IC50 turned out to be 1.56 µg/mL (≈ 4.22 µM) with A549, 1.79 µg/mL (≈ 4.85 µM) in assay [1], 4.86 µM against Tubulin and 1.14 µg/mL (≈ 3.09 µM) in the assay with MCF7 [2].

As to `O=C(/C=C/c1ccc(O)c(O)c1)N1CCN(c2ccc(Cl)c(Cl)c2)CC1`, the IC50 worked out at 1.74 µg/mL (≈ 4.42 µM) in the assay with A549, 1.66 µg/mL (≈ 4.22 µM) in assay [1], 4.93 µM against Tubulin and 1.28 µg/mL (≈ 3.25 µM) in the assay with MCF7 [2].

On to `O=C(/C=C/c1ccc(O)c(O)c1)N1CCN(c2ccccn2)CC1`, for which the 50% inhibitory concentration (IC50) in the assay on A549 worked out at 2.32 µg/mL (≈ 7.13 µM); in [1] it was 3.01 µg/mL (≈ 9.25 µM); against Tubulin it was 11.61 µM; with MCF7 [2] it was 1.82 µg/mL (≈ 5.59 µM).

`O=C(/C=C/c1ccc(O)c(O)c1)N1CCN(c2ccccc2)CC1`: the IC50 came to 1.32 µg/mL (≈ 4.07 µM) in the assay on A549, 1.78 µg/mL (≈ 5.49 µM) in assay [1], 3.14 µM on Tubulin and 1.03 µg/mL (≈ 3.18 µM) in the assay on MCF7 [2].

`COc1cc2c(c(OC)c1OC)-c1ccc(OC)c(=O)cc1[C@@H](NC(C)=O)CC2` [COLCHICINE]: the values for the Activity in the assay on MCF7 [3], in the assay on MCF7 [4] and in the assay with MCF7 [5] were 11.78%, 4.6% and 83.62%, respectively. Also, the values for the concentration for half-maximal inhibition (IC50) (with A549; in [1]; in the assay with MCF7 [2]) were 0.58 µg/mL (≈ 1.45 µM), 0.48 µg/mL (≈ 1.2 µM) and 0.39 µg/mL (≈ 0.976 µM), respectively.

As to `CCN1CCN(C(=O)/C=C/c2ccc(O)c(O)c2)CC1`, the IC50 in the assay with A549 was found to be 6.54 µg/mL (≈ 23.7 µM); in assay [1] it was 6.44 µg/mL (≈ 23.3 µM); at Tubulin, 12.78 µM; with MCF7 [2], 2.06 µg/mL (≈ 7.45 µM).

For the molecule `O=C(/C=C/c1ccc(O)c(O)c1)N1CCN(C(c2ccc(F)cc2)c2ccc(F)cc2)CC1`, the IC50 with A549 came to 0.73 µg/mL (≈ 1.62 µM); in assay [1], 0.52 µg/mL (≈ 1.15 µM); against Tubulin it was 1.44 µM; in the assay on MCF7 [2], 0.43 µg/mL (≈ 0.955 µM).

For `Cc1ccc(N2CCN(C(=O)/C=C/c3ccc(O)c(O)c3)CC2)c(C)c1`, the IC50 in the assay with A549 was found to be 1.02 µg/mL (≈ 2.89 µM); in assay [1] it was 1.43 µg/mL (≈ 4.06 µM); on Tubulin, 2.98 µM; in the assay with MCF7 [2], 0.78 µg/mL (≈ 2.21 µM).

Regarding `O=C(/C=C/c1ccc(O)c(O)c1)N1CCN(c2ccccc2Cl)CC1`, the IC50 in the assay on A549 is 1.44 µg/mL (≈ 4.01 µM); in [1], 1.82 µg/mL (≈ 5.07 µM); at Tubulin, 5.46 µM; with MCF7 [2] it was 1.36 µg/mL (≈ 3.79 µM).

Consider `O=C(/C=C/c1ccc(O)c(O)c1)N1CCN(c2ccccc2F)CC1`, for which the IC50 with A549 worked out at 1.43 µg/mL (≈ 4.18 µM); in assay [1], 2.43 µg/mL (≈ 7.1 µM); against Tubulin, 7.78 µM; with MCF7 [2], 1.38 µg/mL (≈ 4.03 µM).

As for `O=C(/C=C/c1ccc(O)c(O)c1)N1CCN(c2cccc(C(F)(F)F)c2)CC1`, the IC50 with A549 is 1.74 µg/mL (≈ 4.43 µM); in assay [1] it was 2.01 µg/mL (≈ 5.12 µM); on Tubulin, 5.89 µM; in the assay with MCF7 [2] it was 1.24 µg/mL (≈ 3.16 µM).

As for `O=C(/C=C/c1ccc(O)c(O)c1)N1CCN(C(c2ccccc2)c2ccccc2)CC1`, the Activity in the assay with MCF7 [6] was 2.63%; in the assay with MCF7 [7], 13.01%; in the assay with MCF7 [3] it was 18.18%; in the assay with MCF7 [4], 18.33%; with MCF7 [5], 63.39%; with MCF7 [8], “Dose-dependent effect”. For the same molecule, in the assay with MCF7 [9], the Activity is 84.36%. In addition, the IC50 with A549 amounted to 0.54 µg/mL (≈ 1.3 µM); in [1], 0.44 µg/mL (≈ 1.06 µM); against Tubulin it was 0.92 µM; in the assay with MCF7 [2], 0.32 µg/mL (≈ 0.772 µM).

As to `COc1ccc(N2CCN(C(=O)/C=C/c3ccc(O)c(O)c3)CC2)cc1`, the 50% inhibitory concentration (IC50) with A549 stood at 0.93 µg/mL (≈ 2.62 µM); in assay [1] it was 1.21 µg/mL (≈ 3.41 µM); at Tubulin it was 1.86 µM; in the assay on MCF7 [2], 0.52 µg/mL (≈ 1.47 µM).

With `COc1cccc(N2CCN(C(=O)/C=C/c3ccc(O)c(O)c3)CC2)c1`, the IC50 with A549 is 1.27 µg/mL (≈ 3.58 µM); in assay [1], 1.46 µg/mL (≈ 4.12 µM); on Tubulin it was 3.08 µM; in the assay with MCF7 [2], 0.92 µg/mL (≈ 2.6 µM).

Regarding `O=C(/C=C/c1ccc(O)c(O)c1)N1CCN(c2cccc(Cl)c2Cl)CC1`, the IC50 turned out to be 1.68 µg/mL (≈ 4.27 µM) in the assay with A549, 2.01 µg/mL (≈ 5.11 µM) in assay [1], 4.42 µM on Tubulin and 1.12 µg/mL (≈ 2.85 µM) with MCF7 [2].

As to `COc1ccccc1N1CCN(C(=O)/C=C/c2ccc(O)c(O)c2)CC1`, the IC50 is 0.98 µg/mL (≈ 2.77 µM) in the assay on A549, 1.23 µg/mL (≈ 3.47 µM) in [1], 1.72 µM against Tubulin and 0.54 µg/mL (≈ 1.52 µM) in the assay on MCF7 [2].

For the molecule `O=C(/C=C/c1ccc(O)c(O)c1)N1CCN(Cc2ccccc2)CC1`, the IC50 was 2.98 µg/mL (≈ 8.81 µM) in the assay with A549, 3.12 µg/mL (≈ 9.22 µM) in assay [1], 9.28 µM against Tubulin and 1.48 µg/mL (≈ 4.37 µM) with MCF7 [2].

With `COc1ccc(/C=C\c2cc(OC)c(OC)c(OC)c2)cc1O` [COMBRETASTATIN A4], the IC50 in the assay with A549 was determined as 0.46 µg/mL (≈ 1.45 µM); in assay [1], 0.42 µg/mL (≈ 1.33 µM); in the assay with MCF7 [2], 0.21 µg/mL (≈ 0.664 µM).

As for `O=C(/C=C/c1ccc(O)c(O)c1)N1CCN(C(c2ccccc2)c2ccc(Cl)cc2)CC1` (configuration not stated), the IC50 in the assay on A549 was 0.8 µg/mL (≈ 1.78 µM); in assay [1], 0.68 µg/mL (≈ 1.51 µM); on Tubulin it was 1.56 µM; in the assay with MCF7 [2], 0.48 µg/mL (≈ 1.07 µM).

For the origin of these results see ChEMBL document CHEMBL3351725, “Design, synthesis and biological evaluation of (E)-3-(3,4-dihydroxyphenyl)acrylylpiperazine derivatives as a new class of tubulin polymerization inhibitors” (Bioorg Med Chem, 2014).
